In one series the target is LasB (Pseudomonas aeruginosa, UniProt P14756). In words: LasB fluorescence assay based on a LasB-cleavable FRET peptide substrate. As to conditions: for improvement in potency: relative to fragment hits 3 and 4; for less potent than 8a and 8b in the in vitro LasB assay: relative to 8a and 8b. In kind it is biochemical.
Series [1] deals with P. aeruginosa strain PA14. The experiment in a line: swarming assay on swarm agar plates. Type of series: cell-based, Pseudomonas aeruginosa. To be noted: for effect on swarming: 25 μM, 16 h at 30 °C, versus DMSO-treated control; for swarming inhibition: data not shown. Put shortly:
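Test compound was added to the swarm agar at 25 μM, and P. aeruginosa PA14 was grown on these plates for 16 h at 30 °C. Swarm morphology was compared visually with plates containing DMSO as the vehicle control.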

The nature of series [2]: stability studies in bacterial culture medium. In kind it is physicochemical. To be noted: 48 h period.
Another series concerns the target secreted LasB (Pseudomonas aeruginosa, UniProt Q02RJ6). The experiment in a line: bacterial P. aeruginosa elastase assays. Type of series: cell-based.

Entries after “also recorded” stand apart in the source; their conditions may differ.

Sequence of LasB (P14756 198-498): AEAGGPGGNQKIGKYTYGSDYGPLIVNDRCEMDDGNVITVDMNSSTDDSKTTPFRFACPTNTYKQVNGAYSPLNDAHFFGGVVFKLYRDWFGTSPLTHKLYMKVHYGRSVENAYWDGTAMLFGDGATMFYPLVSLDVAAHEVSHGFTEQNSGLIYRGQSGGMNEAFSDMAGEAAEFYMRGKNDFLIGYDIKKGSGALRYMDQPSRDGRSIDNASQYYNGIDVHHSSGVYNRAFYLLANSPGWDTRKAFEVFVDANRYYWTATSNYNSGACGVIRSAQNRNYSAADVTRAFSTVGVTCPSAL
Sequence of secreted LasB (Q02RJ6 198-498): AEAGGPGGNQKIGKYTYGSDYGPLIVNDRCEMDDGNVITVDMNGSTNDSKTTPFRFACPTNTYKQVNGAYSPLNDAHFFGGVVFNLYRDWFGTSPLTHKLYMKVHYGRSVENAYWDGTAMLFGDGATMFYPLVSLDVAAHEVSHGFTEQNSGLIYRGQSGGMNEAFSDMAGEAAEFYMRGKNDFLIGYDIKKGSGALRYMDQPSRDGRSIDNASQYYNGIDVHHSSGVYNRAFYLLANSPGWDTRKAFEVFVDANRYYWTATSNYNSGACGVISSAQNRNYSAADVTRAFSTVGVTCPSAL

Turning to `Cc1c(O)c(=S)ccn1Cc1ccc(-c2ccc(F)c(F)c2)cc1` [Compound 8a], the improvement in potency on LasB was ~ 30 fold. In addition, the effect on swarming entry in series [1] is given as “almost completely abolished swarming”. Further, the “stability in bacterial culture medium” value in series [2] is given as “no detectable S-oxidation or decomposition”.
The like results for `Cc1c(O)c(=S)ccn1Cc1ccc(-c2ccccc2)cc1` [Compound 8b] were, in that order, ~ 30 fold, “almost completely abolished swarming” and “no detectable S-oxidation or decomposition”.
For the compound `O=C(Cc1ccccc1)NO` [Compound 1], at LasB, the “less potent than 8a and 8b in the in vitro LasB assay” value is on record as ~ 5 fold. At secreted LasB, the “antagonism in bacterial P. aeruginosa elastase assays (secreted LasB inhibition)” value is recorded as “no secreted LasB inhibition; also recorded: no antagonism”. In series [1], the swarming inhibition entry is reported as “no swarming inhibition”. Moreover, the “stability in bacterial culture medium” value in series [2] is “hydrolytic instability”.
With `O=C(Cc1cccc(F)c1)NO` [Compound 2], the “less potent than 8a and 8b in the in vitro LasB assay” value on LasB is ~ 5 fold. In addition, the “antagonism in bacterial P. aeruginosa elastase assays (secreted LasB inhibition)” value at secreted LasB is on record as “no secreted LasB inhibition; also recorded: no antagonism”. The swarming inhibition result in series [1] is given as “no swarming inhibition”. Moreover, the “stability in bacterial culture medium” value in series [2] is listed as “hydrolytic instability”.
